Measured values taken from ChEMBL document CHEMBL2311356, “The effect of 17-N substituents on the activity of the opioid κ receptor in nalfurafine derivatives” (Bioorg Med Chem Lett, 2013).

Tests used:
[1] = biological target: Delta-type opioid receptor (Mus musculus, UniProt P32300); assay: Displacement of [3H]DPDPE from delta opioid receptor in mouse whole brain membranes without cerebellum after 1 hr by liquid scintillation counting analysis; assay type: cell membranes, Membrane
Summary of the method: (§1)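 Radioligand displacement from membranes used [³H]DAMGO for μ and [³H]DPDPE for δ, both on mouse whole brain without cerebellum. For κ it used [³H]U-69,593 on guinea pig cerebellum. Values are means of three samples.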

[2] = Selectivity ratio of Ki for delta opioid receptor in mouse whole brain membranes without cerebellum to Ki for kappa opioid receptor in guinea pig cerebellum; assay type: cell membranes
[3] = Selectivity ratio of Ki for mu opioid receptor in mouse whole brain membranes without cerebellum to Ki for kappa opioid receptor in guinea pig cerebellum; assay type: cell membranes
[4] = biological target: T1, Kappa-type opioid receptor (Homo sapiens, UniProt P41145); assay: Agonist activity at human recombinant kappa opioid receptor expressed in CHO cells after 2 hrs by [35S]-GTPgammaS binding assay relative to control; assay type: functional, cell-based
T1 sequence (P41145 whole entry): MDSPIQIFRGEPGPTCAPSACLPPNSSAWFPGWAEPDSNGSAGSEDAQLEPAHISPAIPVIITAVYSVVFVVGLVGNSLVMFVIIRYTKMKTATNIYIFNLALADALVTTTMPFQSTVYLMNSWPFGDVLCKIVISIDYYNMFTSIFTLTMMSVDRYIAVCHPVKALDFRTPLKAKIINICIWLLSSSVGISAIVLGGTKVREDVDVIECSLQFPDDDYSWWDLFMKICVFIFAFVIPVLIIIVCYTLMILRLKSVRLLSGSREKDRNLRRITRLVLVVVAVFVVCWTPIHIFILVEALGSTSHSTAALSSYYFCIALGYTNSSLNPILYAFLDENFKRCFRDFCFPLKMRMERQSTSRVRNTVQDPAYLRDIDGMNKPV
Summary of the method: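 CHO cell membranes carrying the recombinant human κ receptor were incubated with [³⁵S]GTPγS, GDP and the test agent. U-69,593 served as the reference κ agonist. Values are means of four samples.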

[5] = biological target: Kappa-type opioid receptor (Cavia porcellus, UniProt P41144); assay: Displacement of [3H]U69593 from kappa opioid receptor in guinea pig cerebellum after 1 hr by liquid scintillation counting analysis; summary of the method: as §1
Chain of Kappa-type opioid receptor (Cavia porcellus, UniProt P41144) (P41144 whole entry): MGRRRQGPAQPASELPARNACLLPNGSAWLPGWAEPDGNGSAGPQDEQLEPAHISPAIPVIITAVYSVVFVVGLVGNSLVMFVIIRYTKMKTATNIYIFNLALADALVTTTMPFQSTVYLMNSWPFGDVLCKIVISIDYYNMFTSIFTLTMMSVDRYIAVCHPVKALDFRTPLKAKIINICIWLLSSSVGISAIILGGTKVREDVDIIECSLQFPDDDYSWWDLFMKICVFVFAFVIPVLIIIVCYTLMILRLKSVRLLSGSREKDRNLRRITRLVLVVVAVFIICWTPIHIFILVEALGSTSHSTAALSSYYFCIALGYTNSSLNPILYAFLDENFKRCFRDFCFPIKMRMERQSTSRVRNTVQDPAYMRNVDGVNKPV

[6] = biological target: Mu-type opioid receptor (Mus musculus, UniProt P42866); assay: Displacement of [3H]DAMGO from mu opioid receptor in mouse whole brain membranes without cerebellum after 1 hr by liquid scintillation counting analysis; assay type: cell membranes, Membrane; summary of the method: as §1
Chain of Mu-type opioid receptor (P42866 whole entry): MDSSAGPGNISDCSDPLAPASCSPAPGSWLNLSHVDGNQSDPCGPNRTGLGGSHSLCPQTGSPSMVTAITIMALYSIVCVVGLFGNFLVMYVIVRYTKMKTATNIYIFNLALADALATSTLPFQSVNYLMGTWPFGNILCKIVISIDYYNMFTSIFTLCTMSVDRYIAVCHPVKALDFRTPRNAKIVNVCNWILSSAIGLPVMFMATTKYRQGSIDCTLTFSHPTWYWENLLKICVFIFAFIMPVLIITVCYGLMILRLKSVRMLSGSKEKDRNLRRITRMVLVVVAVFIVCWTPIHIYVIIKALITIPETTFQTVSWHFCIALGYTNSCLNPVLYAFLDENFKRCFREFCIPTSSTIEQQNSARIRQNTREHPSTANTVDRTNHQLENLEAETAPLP

[7] = biological target: T1, Kappa-type opioid receptor; assay: Agonist activity at human recombinant kappa opioid receptor expressed in CHO cells after 2 hrs by [35S]-GTPgammaS binding assay; assay type: functional, cell-based
Summary of the method: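 CHO cell membranes carrying the recombinant human κ receptor were incubated with [³⁵S]GTPγS, GDP and the test agent. Values are means of four samples.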

Chain of Delta-type opioid receptor (P32300 whole entry): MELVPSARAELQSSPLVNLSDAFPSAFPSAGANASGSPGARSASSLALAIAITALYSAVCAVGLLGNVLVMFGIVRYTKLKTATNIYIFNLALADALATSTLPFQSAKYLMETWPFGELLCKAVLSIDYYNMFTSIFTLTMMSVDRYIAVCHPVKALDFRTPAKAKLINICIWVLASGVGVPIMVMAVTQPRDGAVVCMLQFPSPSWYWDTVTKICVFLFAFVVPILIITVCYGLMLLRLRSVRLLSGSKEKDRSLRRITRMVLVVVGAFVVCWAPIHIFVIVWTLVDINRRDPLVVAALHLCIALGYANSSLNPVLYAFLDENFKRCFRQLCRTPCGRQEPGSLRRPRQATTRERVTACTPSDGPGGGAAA

Structure (SMILES) | Ki [1] | Ratio Ki [2] | Ratio Ki [3] | Emax [4] | Ki [5] | Ki [6] | EC50 [7]
CC(C)CN1CC[C@H]2c3c(ccc(O)c3O)C[C@@H]1[C@]2(O)CCCN(C)C(=O)/C=C/c1ccoc1 | 514 nM | 872 | 78.4 | 99.5% | 0.59 nM | 46.2 nM | 8.07 nM
CCCN1CC[C@H]2c3c(ccc(O)c3O)C[C@@H]1[C@]2(O)CCCN(C)C(=O)/C=C/c1ccoc1 | 176 nM | 537 | 58.4 | 86.5% | 0.328 nM | 19.2 nM | 2.72 nM
CCN1CC[C@H]2c3c(ccc(O)c3O)C[C@@H]1[C@]2(O)CCCN(C)C(=O)/C=C/c1ccoc1 | 512 nM | 818 | 17.6 | 97.4% | 0.625 nM | 11 nM | 3.79 nM
CN(C(=O)/C=C/c1ccoc1)[C@@H]1CC[C@@]2(O)[C@H]3Cc4ccc(O)c5c4[C@@]2(CCN3CC2CC2)[C@H]1O5 |  |  |  | 98.1% |  |  | 
CN(CCC[C@]1(O)[C@H]2CCN(CCF)[C@@H]1Cc1ccc(O)c(O)c12)C(=O)/C=C/c1ccoc1 | > 1000 nM |  | 16.6 | 95.2% | 0.507 nM | 8.39 nM | 2.23 nM
CN(CCC[C@]1(O)[C@H]2CCN(C)[C@@H]1Cc1ccc(O)c(O)c12)C(=O)/C=C/c1ccoc1 | 35.7 nM | 48.6 | 3.77 | 90.4% | 0.735 nM | 2.77 nM | 11.3 nM
CN(CCC[C@]1(O)[C@H]2CCN(CC(F)(F)F)[C@@H]1Cc1ccc(O)c(O)c12)C(=O)/C=C/c1ccoc1 | > 1000 nM |  |  | 89% | 4.58 nM | > 1000 nM | 32.2 nM
CN(CCC[C@]1(O)[C@H]2CCN(CC(F)F)[C@@H]1Cc1ccc(O)c(O)c12)C(=O)/C=C/c1ccoc1 | > 1000 nM |  |  | 101% | 2.19 nM | > 1000 nM | 22.4 nM
